Measurements published in article PMC5516171 (Clinical Pharmacology in Drug Development, 2016).
“Also recorded” adds a separate entry of the source.

Assays:
[1] = test system: rat peritoneal mast cells; experiment: In vitro mast cell degranulation, rat peritoneal mast cells; format: cell-based
How it was run: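 Freshly isolated rat peritoneal mast cells were resuspended in RPMI 1640 with 1% FBS. They were given increasing concentrations of the excipient peptide (up to 250 μg/mL), the siRNA drug substance (up to 1000 μg/mL), or both combined. Incubation was 37°C for 10 or 30 min. Supernatant histamine (nM ± SD) and chymase measured degranulation; LDH measured viability.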

[2] = test system: human mast cell line HMC‐1; experiment: In vitro mast cell degranulation, human mast cell line HMC‐1; format: cell-based; details: HMC‐1 cells, 37°C, 30 minutes; up to 250 μg/mL ARC‐EX1 and ARC‐520 API
How it was run: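 HMC‑1 human mast cells were cultured in Iscove's medium with 2% FBS. They were exposed to increasing concentrations, up to 250 μg/mL, of the excipient peptide, the siRNA drug substance, or both combined. The positive control was phorbol myristate acetate plus calcium ionophore A23187. Incubation was 37°C for 30 min. Supernatants were assayed for histamine and β‑hexosaminidase (degranulation) and for LDH (viability).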

Substance: ARC‐EX1: delivery excipient: masked, hepatocyte‐targeted L‐melittin‐derived peptide; masking group carboxydimethyl maleic anhydride N‐acetyl galactosamine (LIGAILKVLATGLPTLISWIKNKRKQ; CDM-NAG masking groups)
- Concentration at which maximum histamine release was observed ([1]; 10 and 30 minutes of incubation): ≥ 10000 ng/mL
- Mast cell degranulation and histamine release ([1]; 37°C, 10 or 30 minutes, up to 250 μg/mL ARC‐EX1 or 1000 μg/mL ARC‐520 API): major trigger; also recorded: induced mast cell degranulation and histamine release in a dose‐dependent manner
- Mast cell degranulation and histamine release [2]: major trigger
